Tests used:
[1] = target: T1, Acetylcholinesterase (Rattus norvegicus, UniProt P37136); test: Inhibition of AChE in rat cerebral cortex homogenates using acetylthiocholine iodide as substrate after 8 mins by Ellman's spectrophotometric method; assay type: tissue-based
T1 sequence (P37136 whole entry): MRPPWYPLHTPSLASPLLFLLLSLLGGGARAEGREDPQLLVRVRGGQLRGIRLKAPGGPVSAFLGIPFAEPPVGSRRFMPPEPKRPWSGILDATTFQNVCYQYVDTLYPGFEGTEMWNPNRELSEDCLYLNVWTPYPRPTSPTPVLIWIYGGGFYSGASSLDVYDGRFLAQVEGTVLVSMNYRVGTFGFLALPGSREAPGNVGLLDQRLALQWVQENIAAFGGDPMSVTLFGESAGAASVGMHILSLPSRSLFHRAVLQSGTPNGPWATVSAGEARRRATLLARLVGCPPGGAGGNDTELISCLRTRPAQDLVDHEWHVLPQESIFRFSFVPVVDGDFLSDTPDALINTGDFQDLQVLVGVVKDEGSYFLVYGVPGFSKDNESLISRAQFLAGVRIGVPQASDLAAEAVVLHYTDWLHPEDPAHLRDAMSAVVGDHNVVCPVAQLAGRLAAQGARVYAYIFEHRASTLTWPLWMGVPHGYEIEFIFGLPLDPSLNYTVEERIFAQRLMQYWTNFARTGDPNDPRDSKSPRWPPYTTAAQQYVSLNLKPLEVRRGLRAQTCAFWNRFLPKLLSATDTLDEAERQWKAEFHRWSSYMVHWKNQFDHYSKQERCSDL
Procedure, shortened: (§1)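 Ellman colorimetric assay. Compounds were dissolved in DMSO to 10 mM and diluted in double-distilled water. Each mixture held compound, phosphate buffer ([…]) and enzyme with substrate. For AChE, rat cerebral cortex homogenate was used with acetylthiocholine iodide (2 mM solution). For BuChE, rat serum was used with S-butyrylthiocholine iodide (2 mM solution). Incubated 8 min, stopped with 3% SDS, then 0.2% DTNB added. Absorbance read at 440 nm, duplicates.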

[2] = species on record: Rattus norvegicus; test: Selectivity ratio of IC50 for rat serum BuChE to IC50 for AChE in rat cerebral cortex homogenates; assay type: tissue-based
[3] = target: Butyrylcholinesterase (Rattus norvegicus, UniProt Q9JKC1); test: Inhibition of rat serum BuChE using S-butyrylthiocholine iodide as substrate after 8 mins by Ellman's spectrophotometric method; procedure, shortened: as §1
Butyrylcholinesterase, sequence (Q9JKC1 whole entry): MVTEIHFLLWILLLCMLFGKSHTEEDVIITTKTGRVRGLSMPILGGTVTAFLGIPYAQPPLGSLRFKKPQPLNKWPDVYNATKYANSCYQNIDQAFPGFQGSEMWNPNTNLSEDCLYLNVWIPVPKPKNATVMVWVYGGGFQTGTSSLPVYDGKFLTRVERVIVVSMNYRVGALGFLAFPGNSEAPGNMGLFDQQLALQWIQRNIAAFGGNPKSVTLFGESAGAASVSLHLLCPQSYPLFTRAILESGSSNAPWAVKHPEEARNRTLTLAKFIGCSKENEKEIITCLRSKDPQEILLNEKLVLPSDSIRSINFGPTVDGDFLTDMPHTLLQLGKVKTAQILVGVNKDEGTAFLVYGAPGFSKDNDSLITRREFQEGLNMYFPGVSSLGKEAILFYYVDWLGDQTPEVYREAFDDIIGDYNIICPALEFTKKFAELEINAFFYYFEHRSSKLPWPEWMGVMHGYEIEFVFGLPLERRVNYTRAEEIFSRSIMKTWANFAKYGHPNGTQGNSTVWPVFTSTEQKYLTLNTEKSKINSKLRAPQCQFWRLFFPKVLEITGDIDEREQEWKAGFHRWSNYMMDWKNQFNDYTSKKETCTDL

Row | Structure (SMILES) | IC50 ([1]; read-out: IC50) [µM] | Ratio IC50 [2] | IC50 [3] [µM] | IC50 [1]
1 | CCN(CC)C(=O)C1CCN(C(=O)Nc2cccc(Cn3nc(Nc4cccc5ccccc45)ccc3=O)c2)CC1 | 0.126 | – | – | –
2 | CCN(CC)C(=O)C1CCN(C(=O)Nc2cccc(Cn3nc(Nc4ccccc4)ccc3=O)c2)CC1 | 3.28 | > 12 | > 40 | –
3 | CCN(CC)C(=O)C1CCN(C(=O)Nc2cccc(Cn3nc(Nc4ccccc4C)ccc3=O)c2)CC1 | 0.049 | > 816 | > 40 | –
4 | CCN(CC)C(=O)C1CCN(C(=O)Nc2cccc(Cn3nc(Nc4ccc(C)cc4)ccc3=O)c2)CC1 | 19.8 | – | – | –
5 | CCc1ccccc1Nc1ccc(=O)n(Cc2cccc(NC(=O)N3CCC(C(=O)N(CC)CC)CC3)c2)n1 | 0.188 | – | – | –
6 | Cc1ccccc1Nc1ccc(=O)n(Cc2cccc(NC(=O)N3CCC(C(=O)N(C(C)C)C(C)C)CC3)c2)n1 | 0.116 | – | – | –
7 | CCN(CC)C(=O)C1CCN(C(=O)Nc2cccc(Cn3nc(Nc4cccc(C)c4)ccc3=O)c2)CC1 | 1.42 | – | – | –
8 | CCN(C(=O)C1CCN(C(=O)Nc2cccc(Cn3nc(Nc4ccccc4C)ccc3=O)c2)CC1)C(C)C | 0.028 | 196 | 5.5 | –
9 | CCN(CC)C(=O)C1CCN(C(=O)Nc2cccc(Cn3nc(-c4cccc(Br)c4)ccc3=O)c2)CC1 | 0.623 | – | – | –
10 | CCN(CC)C(=O)C1CCN(C(=O)Nc2cccc(Cn3nc(-c4ccc5ccccc5c4)ccc3=O)c2)CC1 | 0.462 | – | – | –
11 | CCN(CC)C(=O)C1CCN(C(=O)Nc2cccc(Cn3nc(Nc4cccc(C(F)(F)F)c4)ccc3=O)c2)CC1 | 0.135 | – | – | –
12 | CCN(CC)C(=O)C1CCN(C(=O)Nc2cccc(Cn3nc(Nc4ccc(C(F)(F)F)cc4)ccc3=O)c2)CC1 | 4.84 | – | – | –
13 | Cc1ccccc1Nc1ccc(=O)n(Cc2cccc(NC(=O)N3CCC(C(=O)N4CCOCC4)CC3)c2)n1 | – | – | – | Not Active
14 | CCN(CC)C(=O)C1CCN(C(=O)Nc2cccc(Cn3nc(-c4ccc(C)cc4)ccc3=O)c2)CC1 | 2.01 | – | – | –
15 | CCN(CC)C(=O)C1CCN(C(=O)Nc2cccc(Cn3ncccc3=O)c2)CC1 | 4.9 | – | – | –
16 | CCN(CC)C(=O)C1CCN(C(=O)Nc2cccc(Cn3nc(-c4ccccc4C)ccc3=O)c2)CC1 | 2.61 | – | – | –
17 | CCN(CC)C(=O)C1CCN(C(=O)Nc2cccc(Cn3nc(Nc4ccccc4C(C)C)ccc3=O)c2)CC1 | 1.5 | – | – | –
18 | CCN(C)C(=O)C1CCN(C(=O)Nc2cccc(Cn3nc(Nc4ccccc4C)ccc3=O)c2)CC1 | 0.473 | > 84 | > 40 | –
19 | Cc1ccccc1Nc1ccc(=O)n(Cc2cccc(NC(=O)N3CCC(C(=O)N(C)C)CC3)c2)n1 | 7.6 | – | – | –
20 | CCN(CC)C(=O)C1CCN(C(=O)Nc2cccc(Cn3nc(-c4cccc(Cl)c4)ccc3=O)c2)CC1 | 0.648 | – | – | –
21 | c1ccc(CN2CCC(CCN=c3cc4c(n[nH]3)-c3ccccc3C4)CC2)cc1 | 0.01 | – | – | –
22 | c1ccc(CN2CCC(CCNc3cc4c(nn3)-c3ccccc3CC4)CC2)cc1 | 0.039 | – | – | –
23 | Cc1ccccc1Nc1ccc(=O)n(Cc2cccc(NC(=O)N3CCC(C(=O)N(C)C(C)C)CC3)c2)n1 | 0.046 | 217 | 10 | –
24 | CCN(CC)C(=O)C1CCN(C(=O)Nc2cccc(Cn3nc(Nc4ccccc4C(F)(F)F)ccc3=O)c2)CC1 | 0.119 | – | – | –
25 | CCN(CC)C(=O)C1CCN(C(=O)Nc2cccc(Cn3nc(-c4ccccc4)ccc3=O)c2)CC1 | 1.66 | > 24 | > 40 | –
26 | CCN(CC)C(=O)C1CCN(C(=O)Nc2cccc(Cn3nc(-c4cccc5ccccc45)ccc3=O)c2)CC1 | 0.188 | > 212 | > 40 | –
27 | CCN(CC)C(=O)C1CCN(C(=O)Nc2cccc(Cn3nc(-c4cccc(C)c4)ccc3=O)c2)CC1 | 0.746 | – | – | –
28 | CCN(CC)C(=O)C1CCN(C(=O)Nc2cccc(Cn3nc(Nc4c(C)cccc4C)ccc3=O)c2)CC1 | 0.607 | – | – | –
29 | CCN(CC)C(=O)C1CCN(C(=O)Nc2cccc(Cn3nc(-c4cccc(C#N)c4)ccc3=O)c2)CC1 | 0.22 | – | – | –
